Measurements taken from ChEMBL document CHEMBL2176911 (J Med Chem, 2012).
Blank lines part the entries; values can stand above or below the molecule they belong to. Active and inactive are the calls of the source. The rule behind the calls is not given here.

Experiments:
[1] = test system: HT-22; assay: Inhibition of GSK3-mediated […] phosphorylation in mouse HT22 cells at 10 uM after 24 hrs by Western blot analysis in presence of MG132; format: cell-based
[2] = molecular target: Dual specificity tyrosine-phosphorylation-regulated kinase 2 (Homo sapiens, UniProt Q92630); assay: Inhibition of human recombinant GST-tagged DYRK2 expressed in Escherichia coli using GRSRSRSRSRSR as substrate and [gamma33P]ATP after 30 mins by scintillation counting
[3] = molecular target: T1, Dual specificity tyrosine-phosphorylation-regulated kinase 4 (Homo sapiens, UniProt Q9NR20); assay: Inhibition of human recombinant GST-tagged DYRK4 expressed in Escherichia coli using GRSRSRSRSRSR as substrate and [gamma33P]ATP after 30 mins by scintillation counting
T1 sequence (Q9NR20 whole entry): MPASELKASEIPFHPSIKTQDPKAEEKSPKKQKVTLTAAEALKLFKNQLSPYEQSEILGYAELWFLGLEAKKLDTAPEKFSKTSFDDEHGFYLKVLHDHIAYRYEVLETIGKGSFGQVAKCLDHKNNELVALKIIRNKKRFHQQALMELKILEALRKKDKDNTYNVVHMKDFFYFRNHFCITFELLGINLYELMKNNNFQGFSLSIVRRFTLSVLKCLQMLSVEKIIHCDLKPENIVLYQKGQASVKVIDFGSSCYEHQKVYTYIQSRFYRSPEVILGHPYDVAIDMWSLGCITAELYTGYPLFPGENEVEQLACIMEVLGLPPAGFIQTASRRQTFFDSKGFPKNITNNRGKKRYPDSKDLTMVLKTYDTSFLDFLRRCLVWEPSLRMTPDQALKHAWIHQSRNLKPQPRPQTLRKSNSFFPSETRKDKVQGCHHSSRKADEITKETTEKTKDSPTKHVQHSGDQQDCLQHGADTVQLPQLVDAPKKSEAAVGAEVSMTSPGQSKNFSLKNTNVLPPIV

[4] = molecular target: Glycogen synthase kinase-3 (Sus scrofa, UniProt B2LUN4+I6LNT8); assay: Inhibition of pig GSK3alpha/beta isolated from brain using YRRAAVPPSPSLSRHSSPHQ-phosphoS-EDEEE as substrate and [gamma33P]ATP after 30 mins by scintillation counting
In short: (§1)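 Panel of purified kinases (recombinant from several species plus native enzymes), each assayed radiometrically over a range of inhibitor concentrations; IC50 in μM calculated from the dose-response curves.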

[5] = test system: Plasmodium falciparum; assay: Inhibition of Plasmodium falciparum recombinant GSK3 expressed in Escherichia coli using YRRAAVPPSPSLSRHSSPHQ-phosphoS-EDEEE as substrate and [gamma33P]ATP at 10 uM after 30 mins by scintillation counting
[6] = molecular target: Dual specificity protein kinase CLK1 (Mus musculus, UniProt P22518); assay: Inhibition of mouse recombinant GST-tagged CLK1 expressed in Escherichia coli using GRSRSRSRSRSR as substrate and [gamma33P]ATP after 30 mins by scintillation counting; in short: as §1
[7] = molecular target: Glycogen synthase kinase-3 beta (Homo sapiens, UniProt P49841); assay: Inhibition of human recombinant GSK3beta expressed in insect cells using YRRAAVPPSPSLSRHSSPHQ-phosphoS-EDEEE as substrate and [gamma33P]ATP after 30 mins by scintillation counting
[8] = molecular target: CDK9/cyclin T1 (Homo sapiens, UniProt P50750); assay: Inhibition of human recombinant CDK9/cyclin T expressed in insect cell using YSPTSPSYSPTSPSYSPTSPSKKKK as substrate and [gamma33P]ATP after 30 mins by scintillation counting; in short: as §1
[9] = molecular target: Dual specificity protein kinase CLK3 (Homo sapiens, UniProt P49761); assay: Binding affinity to CLK3
[10] = Inhibition of starfish CDK1/cyclin B using histone H1 as substrate and [gamma33P]ATP after 30 mins by scintillation counting; design: species or system Asteroidea; in short: as §1
[11] = molecular target: Dual specificity protein kinase CLK3 (Mus musculus, UniProt O35492); assay: Inhibition of mouse recombinant GST-tagged CLK3 expressed in Escherichia coli using GRSRSRSRSRSR as substrate and [gamma33P]ATP after 30 mins by scintillation counting; in short: as §1
[12] = molecular target: T2, Dual specificity tyrosine-phosphorylation-regulated kinase 1A (Rattus norvegicus, UniProt Q63470); assay: Inhibition of rat recombinant C-terminal truncated GST-tagged DYRK1A expressed in Escherichia coli using GRSRSRSRSRSR as substrate and [gamma33P]ATP after 30 mins by scintillation counting
[13] = molecular target: Dual specificity tyrosine-phosphorylation-regulated kinase 3 (Homo sapiens, UniProt O43781); assay: Inhibition of human recombinant GST-tagged DYRK3 expressed in Escherichia coli using GRSRSRSRSRSR as substrate and [gamma33P]ATP after 30 mins by scintillation counting
[14] = molecular target: Casein kinase II (Homo sapiens) (UniProt P67870+P68400+P19784); assay: Inhibition of human recombinant CK2 using RRREDEESDDEE as substrate and [gamma33P]ATP at 10 uM after 30 mins by scintillation counting; format: protein-complex assay
[15] = molecular target: Serine/threonine-protein kinase pim-1 (Homo sapiens, UniProt P11309); assay: Inhibition of human recombinant PIM1 expressed in Escherichia coli using histone H1 as substrate and [gamma33P]ATP after 30 mins by scintillation counting
[16] = molecular target: Cyclin-dependent kinase 7/ cyclin H (Homo sapiens, UniProt P50613); assay: Inhibition of human recombinant CDK7/cyclin H expressed in insect cell using YSPTSPSYSPTSPSYSPTSPSKKKK as substrate and [gamma33P]ATP after 30 mins by scintillation counting; in short: as §1
[17] = molecular target: Cyclin-dependent kinase 2/cyclin A (Homo sapiens, UniProt P24941); assay: Inhibition of CDK2/cyclin A using [gamma33P]ATP after 30 mins by scintillation counting; format: protein-complex assay; in short: as §1
[18] = molecular target: Mitogen-activated protein kinase 1 (Rattus norvegicus, UniProt P63086); assay: Inhibition of rat recombinant ERK2 using Ets1 as substrate and [gamma33P]ATP as substrate after 30 mins by scintillation counting; in short: as §1
[19] = molecular target: T3, Dual specificity tyrosine-phosphorylation-regulated kinase 2 (Homo sapiens) (UniProt Q92630); assay: Binding affinity to DYRK2
T3 sequence (whole entry): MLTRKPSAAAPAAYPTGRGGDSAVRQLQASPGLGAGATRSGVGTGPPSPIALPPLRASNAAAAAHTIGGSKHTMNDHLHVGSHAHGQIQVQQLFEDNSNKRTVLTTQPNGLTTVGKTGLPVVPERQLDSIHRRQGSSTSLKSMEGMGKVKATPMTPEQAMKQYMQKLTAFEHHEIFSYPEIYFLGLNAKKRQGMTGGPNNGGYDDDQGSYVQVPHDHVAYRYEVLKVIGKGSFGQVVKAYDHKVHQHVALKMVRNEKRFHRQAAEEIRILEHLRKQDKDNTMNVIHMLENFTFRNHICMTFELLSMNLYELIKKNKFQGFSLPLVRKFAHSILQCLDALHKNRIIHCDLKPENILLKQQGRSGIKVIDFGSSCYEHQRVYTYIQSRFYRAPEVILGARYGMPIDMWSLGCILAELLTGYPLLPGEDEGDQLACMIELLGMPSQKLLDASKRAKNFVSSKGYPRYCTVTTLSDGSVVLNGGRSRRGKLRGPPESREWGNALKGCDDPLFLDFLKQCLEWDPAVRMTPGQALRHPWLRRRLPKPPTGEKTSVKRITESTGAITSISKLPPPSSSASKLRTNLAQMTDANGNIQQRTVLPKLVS

[20] = molecular target: Dual specificity protein kinase CLK2 (Mus musculus, UniProt O35491); assay: Inhibition of mouse recombinant GST-tagged CLK2 expressed in Escherichia coli using GRSRSRSRSRSR as substrate and [gamma33P]ATP after 30 mins by scintillation counting; in short: as §1
[21] = molecular target: Dual specificity protein kinase CLK1 (Homo sapiens) (UniProt P49759); assay: Binding affinity to CLK1
[22] = test system: Leishmania major; assay: Inhibition of Leishmania major recombinant CK1 expressed in Escherichia coli using RRKHAAIGpSAYSITA as substrate and [gamma33P]ATP at 10 uM after 30 mins by scintillation counting
[23] = molecular target: Dual specificity protein kinase CLK4 (Mus musculus, UniProt O35493); assay: Inhibition of mouse recombinant GST-tagged CLK4 expressed in Escherichia coli using GRSRSRSRSRSR as substrate and [gamma33P]ATP after 30 mins by scintillation counting
[24] = molecular target: Glycogen synthase kinase-3 alpha (Homo sapiens, UniProt P49840); assay: Inhibition of human recombinant GSK3alpha expressed in insect cells using YRRAAVPPSPSLSRHSSPHQ-phosphoS-EDEEE as substrate and [gamma33P]ATP after 30 mins by scintillation counting
[25] = molecular target: T2, Dual specificity tyrosine-phosphorylation-regulated kinase 1A; assay: Inhibition of rat DYRK1A isolated from brain using KKISGRLSPIMTEQ as substrate and [gamma33P]ATP after 30 mins by scintillation counting
[26] = Inhibition of pig […] isolated from brain using RRKHAAIGpSAYSITA as substrate and [gamma33P]ATP after 30 mins by scintillation couting; design: species or system Sus scrofa; in short: as §1
[27] = molecular target: Dual specificity protein kinase CLK4 (Homo sapiens, UniProt Q9HAZ1); assay: Binding affinity to CLK4
[28] = molecular target: Dual specificity protein kinase CLK1 (Mus musculus) (UniProt P22518); assay: Inhibition of mouse recombinant GST-tagged CLK1 expressed in Escherichia coli using GRSRSRSRSRSR as substrate and [gamma33P]ATP at 10 uM after 30 mins by scintillation counting
In short: (§2)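 Radiometric kinase assay with the RS peptide as substrate and 15 μM [γ-33P]ATP.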

[29] = molecular target: T3, Dual specificity tyrosine-phosphorylation-regulated kinase 2 (Homo sapiens); assay: Inhibition of human recombinant GST-tagged DYRK2 expressed in Escherichia coli using GRSRSRSRSRSR as substrate and [gamma33P]ATP at 10 uM after 30 mins by scintillation counting
[30] = molecular target: Dual specificity protein kinase CLK3 (Mus musculus) (UniProt O35492); assay: Inhibition of mouse recombinant GST-tagged CLK3 expressed in Escherichia coli using GRSRSRSRSRSR as substrate and [gamma33P]ATP at 10 uM after 30 mins by scintillation counting; in short: as §2
[31] = molecular target: Dual specificity tyrosine-phosphorylation-regulated kinase 1A (Homo sapiens) (UniProt Q13627); assay: Inhibition of human recombinant GST-tagged DYRK1A expressed in Escherichia coli using GRSRSRSRSRSR as substrate and [gamma33P]ATP at 15 uM after 30 mins by scintillation counting
[32] = Inhibition of Plasmodium falciparum recombinant GSK3 expressed in Escherichia coli using YRRAAVPPSPSLSRHSSPHQ-phosphoS-EDEEE as substrate and [gamma33P]ATP after 30 mins by scintillation counting; in short: as §1
[33] = Inhibition of Leishmania major recombinant CK1 expressed in Escherichia coli using RRKHAAIGpSAYSITA as substrate and [gamma33P]ATP after 30 mins by scintillation counting; in short: as §1
[34] = Binding affinity to casein kinase 1
[35] = molecular target: Dual specificity tyrosine-phosphorylation-regulated kinase 1A (Rattus norvegicus) (UniProt Q63470); settings: CD Sprague-Dawley, 4.5 to 45 uM

Sequence of Dual specificity protein kinase CLK2 (O35491 whole entry): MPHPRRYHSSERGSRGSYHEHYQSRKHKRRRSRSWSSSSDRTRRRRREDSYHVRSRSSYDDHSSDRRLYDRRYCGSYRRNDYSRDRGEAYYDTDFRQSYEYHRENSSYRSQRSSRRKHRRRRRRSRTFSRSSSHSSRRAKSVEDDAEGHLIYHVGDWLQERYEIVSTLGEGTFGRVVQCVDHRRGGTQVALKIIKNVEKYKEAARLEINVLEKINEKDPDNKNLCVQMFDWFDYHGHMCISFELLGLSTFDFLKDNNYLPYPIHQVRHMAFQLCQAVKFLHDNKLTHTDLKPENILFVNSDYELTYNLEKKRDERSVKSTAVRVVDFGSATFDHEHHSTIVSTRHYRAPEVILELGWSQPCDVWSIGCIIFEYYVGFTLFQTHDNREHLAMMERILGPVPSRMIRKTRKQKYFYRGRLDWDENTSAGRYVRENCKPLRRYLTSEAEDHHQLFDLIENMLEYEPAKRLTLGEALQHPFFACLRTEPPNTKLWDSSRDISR
Sequence of Serine/threonine-protein kinase pim-1 (P11309 whole entry): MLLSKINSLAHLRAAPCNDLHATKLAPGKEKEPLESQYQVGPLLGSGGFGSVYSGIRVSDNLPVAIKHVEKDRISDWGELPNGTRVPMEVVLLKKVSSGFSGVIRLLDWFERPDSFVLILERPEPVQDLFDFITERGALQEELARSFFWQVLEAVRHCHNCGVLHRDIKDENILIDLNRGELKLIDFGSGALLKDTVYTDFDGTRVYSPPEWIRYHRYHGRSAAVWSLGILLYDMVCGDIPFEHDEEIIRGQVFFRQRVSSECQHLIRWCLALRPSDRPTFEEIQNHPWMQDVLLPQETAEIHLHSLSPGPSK
Sequence of Dual specificity protein kinase CLK3 (Homo sapiens, UniProt P49761) (P49761 whole entry, looked up): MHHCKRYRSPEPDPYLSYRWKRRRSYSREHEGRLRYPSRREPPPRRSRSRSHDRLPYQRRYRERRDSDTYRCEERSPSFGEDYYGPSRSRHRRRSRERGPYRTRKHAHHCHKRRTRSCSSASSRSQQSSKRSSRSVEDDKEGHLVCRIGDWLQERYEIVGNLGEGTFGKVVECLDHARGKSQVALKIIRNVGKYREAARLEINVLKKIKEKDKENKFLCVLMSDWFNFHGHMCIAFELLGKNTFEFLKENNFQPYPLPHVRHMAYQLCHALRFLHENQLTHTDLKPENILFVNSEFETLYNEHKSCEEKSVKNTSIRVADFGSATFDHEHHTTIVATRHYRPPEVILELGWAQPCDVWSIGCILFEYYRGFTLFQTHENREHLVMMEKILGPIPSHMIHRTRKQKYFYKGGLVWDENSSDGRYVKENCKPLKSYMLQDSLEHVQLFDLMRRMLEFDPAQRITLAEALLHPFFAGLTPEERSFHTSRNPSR
Sequence of Dual specificity protein kinase CLK1 (Homo sapiens) (P49759 whole entry, looked up): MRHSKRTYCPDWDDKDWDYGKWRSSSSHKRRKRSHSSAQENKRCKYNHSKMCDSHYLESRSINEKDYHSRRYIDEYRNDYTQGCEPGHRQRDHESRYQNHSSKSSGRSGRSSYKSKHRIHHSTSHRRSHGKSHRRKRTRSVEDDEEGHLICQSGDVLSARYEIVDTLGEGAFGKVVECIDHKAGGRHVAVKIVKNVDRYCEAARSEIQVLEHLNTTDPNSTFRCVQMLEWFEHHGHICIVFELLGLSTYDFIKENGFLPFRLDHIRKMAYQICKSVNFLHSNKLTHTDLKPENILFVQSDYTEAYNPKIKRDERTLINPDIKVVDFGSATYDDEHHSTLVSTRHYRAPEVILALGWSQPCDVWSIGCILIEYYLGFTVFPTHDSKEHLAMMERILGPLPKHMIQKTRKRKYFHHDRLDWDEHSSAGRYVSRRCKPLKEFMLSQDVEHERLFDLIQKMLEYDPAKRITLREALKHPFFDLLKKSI
Sequence of Mitogen-activated protein kinase 1 (P63086 whole entry): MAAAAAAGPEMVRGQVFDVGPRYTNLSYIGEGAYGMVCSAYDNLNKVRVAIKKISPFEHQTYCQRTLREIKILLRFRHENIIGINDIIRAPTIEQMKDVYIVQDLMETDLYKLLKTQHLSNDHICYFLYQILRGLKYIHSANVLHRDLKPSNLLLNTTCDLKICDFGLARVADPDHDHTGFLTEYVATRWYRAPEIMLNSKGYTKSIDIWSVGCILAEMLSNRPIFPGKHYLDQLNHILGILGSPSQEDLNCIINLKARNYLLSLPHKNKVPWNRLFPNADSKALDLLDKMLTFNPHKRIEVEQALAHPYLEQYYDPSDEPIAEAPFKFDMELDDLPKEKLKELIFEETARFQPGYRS
Sequence of Dual specificity protein kinase CLK3 (Mus musculus) (O35492 whole entry): as the sequence (P49761 whole entry, looked up) above, with L55I, R64H, Y83C, P86S, G99A, T484S counted along it
Sequence of Dual specificity protein kinase CLK3 (Mus musculus, UniProt O35492) (O35492 whole entry, the tested form may be a part): as the sequence (P49761 whole entry, looked up) above, with L55I, R64H, Y83C, P86S, G99A, T484S counted along it
Sequence of CDK9/cyclin T1 (O60563 whole entry): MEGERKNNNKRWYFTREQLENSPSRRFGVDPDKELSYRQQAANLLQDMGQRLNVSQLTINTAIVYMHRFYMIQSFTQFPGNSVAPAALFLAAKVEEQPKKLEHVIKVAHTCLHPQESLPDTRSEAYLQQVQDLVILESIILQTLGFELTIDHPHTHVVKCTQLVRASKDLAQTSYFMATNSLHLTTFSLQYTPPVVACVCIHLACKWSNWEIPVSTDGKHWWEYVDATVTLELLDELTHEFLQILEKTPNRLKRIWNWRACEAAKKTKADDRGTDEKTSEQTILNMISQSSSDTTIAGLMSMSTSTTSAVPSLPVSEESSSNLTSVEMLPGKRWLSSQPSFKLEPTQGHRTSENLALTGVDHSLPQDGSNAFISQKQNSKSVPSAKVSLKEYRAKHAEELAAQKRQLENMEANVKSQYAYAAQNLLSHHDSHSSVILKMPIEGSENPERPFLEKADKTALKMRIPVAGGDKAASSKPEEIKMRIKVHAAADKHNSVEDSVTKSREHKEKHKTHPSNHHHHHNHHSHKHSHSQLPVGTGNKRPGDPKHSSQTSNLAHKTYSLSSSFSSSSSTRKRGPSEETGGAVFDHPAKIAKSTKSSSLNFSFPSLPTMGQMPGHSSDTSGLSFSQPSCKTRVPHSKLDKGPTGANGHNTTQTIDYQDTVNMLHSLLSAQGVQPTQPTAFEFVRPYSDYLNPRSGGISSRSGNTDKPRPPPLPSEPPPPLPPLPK
Sequence of CDK9/cyclin T1 (P50750 whole entry): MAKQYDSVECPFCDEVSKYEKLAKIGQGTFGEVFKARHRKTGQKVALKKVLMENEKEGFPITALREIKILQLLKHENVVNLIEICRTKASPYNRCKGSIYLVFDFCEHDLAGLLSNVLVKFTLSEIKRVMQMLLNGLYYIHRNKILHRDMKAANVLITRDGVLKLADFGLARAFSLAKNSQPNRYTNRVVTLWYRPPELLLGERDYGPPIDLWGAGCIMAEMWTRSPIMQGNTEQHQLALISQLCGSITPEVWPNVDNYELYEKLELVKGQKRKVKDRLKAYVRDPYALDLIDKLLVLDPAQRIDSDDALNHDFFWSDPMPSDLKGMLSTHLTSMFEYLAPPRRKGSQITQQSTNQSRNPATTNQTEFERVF
Sequence of Dual specificity protein kinase CLK1 (Mus musculus) (P22518 whole entry, looked up): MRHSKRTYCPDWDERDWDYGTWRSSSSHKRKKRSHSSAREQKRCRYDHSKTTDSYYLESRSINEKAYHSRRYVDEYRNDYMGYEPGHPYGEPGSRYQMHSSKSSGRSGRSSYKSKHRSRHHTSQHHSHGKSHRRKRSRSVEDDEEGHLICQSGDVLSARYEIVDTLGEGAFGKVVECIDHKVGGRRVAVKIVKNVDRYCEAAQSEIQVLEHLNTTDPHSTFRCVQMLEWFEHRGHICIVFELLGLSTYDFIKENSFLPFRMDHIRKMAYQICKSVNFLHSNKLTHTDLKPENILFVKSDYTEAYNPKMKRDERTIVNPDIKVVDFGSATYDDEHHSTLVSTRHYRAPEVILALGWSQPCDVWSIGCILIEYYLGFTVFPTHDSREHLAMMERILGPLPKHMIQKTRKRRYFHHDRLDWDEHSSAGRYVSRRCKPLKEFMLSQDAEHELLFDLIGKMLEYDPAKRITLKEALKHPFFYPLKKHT

Compound: O=C1Nc2cc(Br)ccc2/C1=C1/N=c2ccccc2=C1NO
inhibition [1]: Active

Compound: CN1C(=O)/C(=C/c2ccc3c(c2)OCO3)N=C1N [LEUCETTAMINE B]
IC50 [2]: 2 µM
IC50 [3]: > 10 µM
IC50 [4]: 2.9 µM
inhibition [5]: inactive
IC50 [6]: 0.066 µM
IC50 [7]: > 10 µM
IC50 [8]: > 10 µM
Activity [9]: Active
IC50 [10]: > 10 µM
IC50 [11]: 1.8 µM
IC50 [12]: 0.92 µM
IC50 [13]: 1.4 µM
inhibition [14]: inactive
IC50 [15]: > 10 µM
IC50 [16]: > 10 µM
IC50 [17]: > 10 µM
IC50 [18]: > 10 µM
Activity [19]: Active
IC50 [20]: 2.1 µM
Activity [21]: Active
inhibition [22]: inactive
IC50 [23]: 0.15 µM
IC50 [24]: 7.7 µM
IC50 [25]: 0.9 µM
IC50 [26]: > 10 µM
Activity [27]: Active

inhibition [28]: inactive
inhibition [29]: inactive
inhibition [30]: inactive
inhibition [31]: inactive
Compound: CC12CC3CC(C)(C1)CC(N)(C3)C2

inhibition [28]: inactive
inhibition [29]: inactive
inhibition [30]: inactive
inhibition [31]: inactive
Compound: Nc1c2c(nc3ccccc13)CCCC2

Compound: COc1ccc2c(c1)[nH]c1c(C)nccc12 [HARMINE]
IC50 [2]: 0.12 µM
IC50 [3]: 9.5 µM
IC50 [4]: 19 µM
IC50 [6]: 0.072 µM
IC50 [8]: 0.72 µM
Activity [9]: Active
IC50 [10]: 18 µM
IC50 [11]: > 10 µM
IC50 [13]: 0.21 µM
inhibition [14]: inactive
IC50 [32]: > 10 µM
IC50 [15]: > 10 µM
IC50 [33]: ≥ 10 µM
IC50 [16]: > 10 µM
IC50 [17]: > 30 µM
IC50 [18]: > 30 µM
Activity [19]: Active
Activity [34]: Active
IC50 [20]: 0.28 µM
Activity [21]: Active
IC50 [23]: 0.05 µM
IC50 [26]: 1.8 µM
inhibition [35]: Active
Activity [27]: Active
